Series [1] in a line: physchem. Particulars: PAMPA. (The PAMPA barrier holds no transporters, so it reflects passive diffusion.)
Series [2] is described as follows: Selectivity index, ratio of IC50 for equine serum BuChE to IC50 for electric eel AChE.
Series [3] is filed under the species Rattus norvegicus. The series can be described thus: Selectivity index, ratio of IC50 for rat serum BuChE to IC50 for 5% rat cortex homogenate AChE.
Series [4] is described as follows: Inhibition of rat serum BuChE using butyrylthiocholine chloride as substrate after 15 mins by Ellman's method. The gist of the method:
(§1)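 Ellman assay. Equine serum or rat serum BuChE pre-incubated with test compound at various concentrations (DMSO <1%) in 0.1 M phosphate buffer pH 8.0 for 15 min at 37°C. DTNB (0.2%) added, absorbance read at 412 nm. Inhibition % = (1−Ai/Ac)×100. IC50 is the mean of three independent experiments, each run in triplicate.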

The target in series [5] is Cholinesterase (Equus caballus, UniProt P81908). The series can be described thus: Inhibition of equine serum BuChE using butyrylthiocholine chloride as substrate after 15 mins by Ellman's method. The gist of the method:
as §1
A general note: Ellman's reagent forms a yellow product with free thiols.

Series [6] deals with T1, Acetylcholinesterase (Rattus norvegicus, UniProt P37136).
T1 sequence (P37136 whole entry): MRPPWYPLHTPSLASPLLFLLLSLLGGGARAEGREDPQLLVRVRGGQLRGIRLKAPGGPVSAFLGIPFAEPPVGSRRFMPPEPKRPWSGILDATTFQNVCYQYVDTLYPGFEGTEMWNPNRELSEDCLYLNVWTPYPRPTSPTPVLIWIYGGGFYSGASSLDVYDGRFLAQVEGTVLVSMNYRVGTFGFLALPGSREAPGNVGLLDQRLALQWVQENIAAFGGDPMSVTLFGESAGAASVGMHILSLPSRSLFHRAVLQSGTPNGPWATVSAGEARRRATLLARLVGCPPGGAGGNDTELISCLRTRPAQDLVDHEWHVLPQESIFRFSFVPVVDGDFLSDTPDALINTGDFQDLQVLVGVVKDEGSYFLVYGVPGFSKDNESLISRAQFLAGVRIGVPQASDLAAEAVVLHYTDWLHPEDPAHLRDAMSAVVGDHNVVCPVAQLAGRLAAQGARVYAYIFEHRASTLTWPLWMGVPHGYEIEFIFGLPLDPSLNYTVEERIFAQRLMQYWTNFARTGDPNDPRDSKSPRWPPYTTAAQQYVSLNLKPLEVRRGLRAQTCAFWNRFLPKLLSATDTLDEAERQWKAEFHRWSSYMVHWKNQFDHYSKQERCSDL

Series [7] has as its target T2, Amine oxidase [flavin-containing] B (Homo sapiens, UniProt P27338).
T2 sequence (P27338 whole entry): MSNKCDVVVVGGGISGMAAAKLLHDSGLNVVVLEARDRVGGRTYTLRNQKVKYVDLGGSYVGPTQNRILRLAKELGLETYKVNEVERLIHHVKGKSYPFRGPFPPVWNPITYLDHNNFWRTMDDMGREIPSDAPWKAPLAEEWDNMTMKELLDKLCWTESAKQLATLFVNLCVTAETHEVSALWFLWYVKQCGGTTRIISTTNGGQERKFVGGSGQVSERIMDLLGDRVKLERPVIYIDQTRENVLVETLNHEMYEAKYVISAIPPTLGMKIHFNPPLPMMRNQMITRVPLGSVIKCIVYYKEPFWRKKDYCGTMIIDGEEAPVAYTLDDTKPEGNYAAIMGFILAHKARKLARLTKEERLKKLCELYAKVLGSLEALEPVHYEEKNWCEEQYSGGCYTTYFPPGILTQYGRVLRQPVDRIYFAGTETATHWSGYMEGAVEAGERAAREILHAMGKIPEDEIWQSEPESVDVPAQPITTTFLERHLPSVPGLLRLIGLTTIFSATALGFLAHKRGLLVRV
The series can be described thus: biochemical. It is filed as cell-based.

In series [8] the target is Acetylcholinesterase (Electrophorus electricus, UniProt O42275). The series can be described thus: Inhibition of electric eel AChE using acetylthiocholine chloride as substrate after 15 mins by Ellman's method.
Sequence of Acetylcholinesterase (Electrophorus electricus, UniProt O42275) (O42275 whole entry): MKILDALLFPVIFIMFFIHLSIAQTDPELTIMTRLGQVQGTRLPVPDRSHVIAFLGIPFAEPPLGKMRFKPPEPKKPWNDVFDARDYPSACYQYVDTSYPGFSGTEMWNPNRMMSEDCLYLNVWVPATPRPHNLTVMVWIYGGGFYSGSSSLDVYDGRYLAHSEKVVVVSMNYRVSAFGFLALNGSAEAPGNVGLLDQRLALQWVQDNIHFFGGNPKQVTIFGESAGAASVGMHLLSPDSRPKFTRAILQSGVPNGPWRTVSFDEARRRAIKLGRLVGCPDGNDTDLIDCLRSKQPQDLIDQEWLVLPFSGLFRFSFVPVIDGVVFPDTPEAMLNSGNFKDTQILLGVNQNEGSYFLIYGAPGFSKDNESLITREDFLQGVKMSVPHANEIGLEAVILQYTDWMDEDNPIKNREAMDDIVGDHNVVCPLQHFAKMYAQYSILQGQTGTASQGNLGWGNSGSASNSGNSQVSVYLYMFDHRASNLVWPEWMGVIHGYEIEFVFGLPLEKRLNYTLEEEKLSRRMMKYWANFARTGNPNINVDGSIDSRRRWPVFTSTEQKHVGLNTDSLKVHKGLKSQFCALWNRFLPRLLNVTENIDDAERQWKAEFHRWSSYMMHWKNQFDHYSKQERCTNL
The species entered for series [9] is Homo sapiens. The series can be described thus: Selectivity index, ratio of IC50 for recombinant human MAO-B to IC50 for recombinant human MAO-A.
In series [10] the target is T3, Amine oxidase [flavin-containing] A (Homo sapiens, UniProt P21397).
T3 sequence (P21397 whole entry): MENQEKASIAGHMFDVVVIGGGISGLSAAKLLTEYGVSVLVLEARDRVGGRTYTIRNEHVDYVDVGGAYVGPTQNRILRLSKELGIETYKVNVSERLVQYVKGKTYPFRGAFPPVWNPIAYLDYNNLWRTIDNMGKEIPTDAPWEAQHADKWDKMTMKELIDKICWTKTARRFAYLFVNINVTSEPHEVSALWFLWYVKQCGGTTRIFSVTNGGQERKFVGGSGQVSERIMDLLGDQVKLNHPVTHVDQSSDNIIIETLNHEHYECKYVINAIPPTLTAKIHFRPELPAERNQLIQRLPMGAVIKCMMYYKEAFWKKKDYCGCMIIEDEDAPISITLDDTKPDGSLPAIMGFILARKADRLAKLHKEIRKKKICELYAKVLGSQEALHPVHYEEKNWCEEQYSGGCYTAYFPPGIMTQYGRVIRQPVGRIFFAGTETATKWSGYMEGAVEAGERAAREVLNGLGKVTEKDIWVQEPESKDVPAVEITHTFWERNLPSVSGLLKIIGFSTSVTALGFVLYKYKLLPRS
The series can be described thus: Inhibition of recombinant human MAO-A expressed in baculovirus infected BTI insect cells using kynuramine as substrate after 30 mins by fluorescence assay.

Sequence of Cholinesterase (P81908 whole entry): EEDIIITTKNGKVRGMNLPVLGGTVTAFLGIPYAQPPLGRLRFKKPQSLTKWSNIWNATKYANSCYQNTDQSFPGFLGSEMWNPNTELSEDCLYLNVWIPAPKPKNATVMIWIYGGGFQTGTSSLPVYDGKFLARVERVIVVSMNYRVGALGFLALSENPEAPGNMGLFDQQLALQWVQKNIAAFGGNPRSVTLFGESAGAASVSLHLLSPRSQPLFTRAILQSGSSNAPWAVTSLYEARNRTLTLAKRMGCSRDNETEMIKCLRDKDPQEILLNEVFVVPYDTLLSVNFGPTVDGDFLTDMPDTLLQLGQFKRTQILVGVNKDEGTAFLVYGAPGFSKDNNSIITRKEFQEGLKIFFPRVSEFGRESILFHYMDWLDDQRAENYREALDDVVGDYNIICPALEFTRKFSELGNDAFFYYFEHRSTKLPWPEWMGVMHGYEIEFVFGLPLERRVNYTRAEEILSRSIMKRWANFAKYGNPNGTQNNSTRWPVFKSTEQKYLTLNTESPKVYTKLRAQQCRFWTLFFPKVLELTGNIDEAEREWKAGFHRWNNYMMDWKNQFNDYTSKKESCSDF

The Papp is a coefficient for how fast a substance crosses the barrier. Low values mean slow passage, high ones fast passage. Molecule `Clc1cccc(Cl)c1N=C1NCCN1` [CLONIDINE] had a Papp at 18 h, 100 ug/ml in [1] of 5.1 to 5.3 ×10⁻⁶ cm/s.
For `CCn1cc(C(=O)O)c(=O)c2cc(F)c(N3CCNCC3)cc21` [NORFLOXACIN], the Papp at 18 h, 100 ug/ml in series [1] lay in the range of 0.1 to 0.42 ×10⁻⁶ cm/s.
The same measure, in the same setting: the same measure for `CCn1cc(C(=O)O)c(=O)c2cc(F)c(N3CCNCC3)nc21` [ENOXACIN]: 0.47 to 0.9 ×10⁻⁶ cm/s.
As usually defined, the IC50 is the concentration that inhibits the measured activity by half. `O=C1CCc2ccc(OCCCCN3CCN(Cc4ccccc4)CC3)cc2N1`: the values for the Ratio IC50 in [2], in series [3] and in [9] were 1.8, 2.3 and 1.3, respectively. For the same molecule, the IC50 came out at 31.6 µM in series [4]; 10.7 µM in series [5]; 13.7 µM in series [6]; 9.4 µM in series [7]; 6 µM in [8]; 7.4 µM in [10].
In the case of `O=C1CCc2ccc(OCCCCCCN3CCN(Cc4ccccc4)CC3)cc2N1`, the Ratio IC50 in series [2] was 0.5; in [3], 1.3; in series [9] it was 0.7. The concentration for half-maximal inhibition (IC50) in series [4] is 24 µM; in [5], 6.6 µM; in series [6], 17.9 µM; in series [7], 4.3 µM; in [8], 12.9 µM; in series [10], 5.7 µM.
Take `O=C1CCc2ccc(OCCCN3CCCCC3)cc2N1`: the Ratio IC50 was 3.2 in series [2], 1.4 in series [3] and 0.5 in [9]. The half-inhibitory concentration (IC50) was 22.9 µM in [4]; 39 µM in series [5]; 16.5 µM in series [6]; 6.2 µM in [7]; 12.2 µM in [8]; 13.1 µM in series [10].
Consider `CC(C)N1CCN(CCCCOc2ccc3c(c2)NC(=O)CC3)CC1`, for which the figures for the Ratio IC50 in [2], in series [3] and in series [9] were 4.4, 1 and 0.5, respectively. Also, the half-maximal inhibitory concentration (IC50) in series [4] was 3.7 µM; in series [5], 4.5 µM; in [6] it was 3.6 µM; in [7], 7.6 µM; in [8], 1 µM; in series [10] it was 14.3 µM.
For the molecule `CC(C)N1CCN(CCCCCCOc2ccc3c(c2)NC(=O)CC3)CC1`, the values for the Ratio IC50 in series [2], in [3] and in [9] were 2.7, 0.7 and 3.7, respectively. Besides, the IC50 in [4] was found to be 1.8 µM; in series [5], 2 µM; in series [6] it was 2.43 µM; in [7], 24.9 µM; in series [8], 0.76 µM; in [10], 6.8 µM.
Turning to `Cn1c(=O)c2[nH]cnc2n(C)c1=O.O` [THEOPHYLLINE], the apparent permeability coefficient (Papp) at 18 h, 100 ug/ml in [1] was 0.1 to 0.12 ×10⁻⁶ cm/s.
With `CCN(CC)CCCOc1ccc2c(c1)NC(=O)CC2`, the values for the Ratio IC50 in [2], in series [3] and in series [9] were 2.7, 1.1 and 2.2, respectively. Also, the IC50 is 20.5 µM in [4]; 29.7 µM in [5]; 19.2 µM in [6]; 18.6 µM in series [7]; 11.2 µM in series [8]; 8.4 µM in series [10].
Consider `O=C1CCc2ccc(OCCCCCCN3CCC(N4CCCC4)CC3)cc2N1`, for which the Ratio IC50 in series [2] stood at 6.2; in [3], 1.6; in series [9] it was 3. The 50% inhibitory concentration (IC50) stood at 20.2 µM in series [4]; 32.7 µM in series [5]; 12.3 µM in [6]; 18.3 µM in series [7]; 5.3 µM in series [8]; 6.2 µM in series [10].
As to `CCN(CC)CCCCOc1ccc2c(c1)NC(=O)CC2`, the values for the Ratio IC50 in [2], in [3] and in [9] were 1.5, 0.7 and 0.5, respectively. For the same molecule, the half-maximal inhibitory concentration (IC50) in series [4] is 9.5 µM; in [5], 7.7 µM; in series [6], 14.5 µM; in series [7], 4 µM; in series [8], 5.1 µM; in series [10], 7.7 µM.
Consider `CN1C(C(=O)Nc2ccccn2)=C(O)c2ccccc2S1(=O)=O` [PIROXICAM], for which the Papp at 18 h, 100 ug/ml in series [1] was 0.72 to 2.5 ×10⁻⁶ cm/s.
With `O=C1CCc2ccc(OCCCN3CCc4ccccc4C3)cc2N1`, the Ratio IC50 in series [2] was found to be 0.4; in [3], 0.8; in [9], 2.2. In addition, the IC50 in series [4] was 12.6 µM; in [5] it was 5.5 µM; in [6], 15.5 µM; in series [7], 18.8 µM; in [8], 13.3 µM; in series [10] it was 8.6 µM.
Consider `CCN(CC)CCCCCOc1ccc2c(c1)NC(=O)CC2`, for which the Ratio IC50 in [2] was 2.7; in series [3], 0.4; in series [9], 0.7. The half-maximal inhibitory concentration (IC50) in series [4] is 14.7 µM; in [5], 21.9 µM; in [6], 34.1 µM; in series [7] it was 8.5 µM; in [8], 8.2 µM; in series [10], 11.4 µM.
For `Cn1c(=O)c2c(ncn2C)n(C)c1=O` [CAFFEINE], in series [1], the Papp at 18 h, 100 ug/ml lay within 1.28 to 1.3 ×10⁻⁶ cm/s.
As to `O=C1CCc2ccc(OCCCCCN3CCc4ccccc4C3)cc2N1`, the Ratio IC50 in series [2] came out at 0.1; in series [3], 1.4; in series [9], 1.3. Further, the concentration for half-maximal inhibition (IC50) in series [4] worked out at 11.2 µM; in series [5] it was 0.9 µM; in [6], 7.8 µM; in [7], 5.9 µM; in series [8], 9.1 µM; in [10], 4.6 µM.
`O=C1CCc2ccc(OCCCN3CCN(Cc4ccccc4)CC3)cc2N1`: the Ratio IC50 in series [2] amounted to 14.9; in series [3], 2.7; in [9] it was 3.3. The IC50 worked out at 34.2 µM in series [4]; 19.4 µM in series [5]; 12.6 µM in series [6]; 21.8 µM in [7]; 1.3 µM in [8]; 6.6 µM in series [10].
As for `O=C1CCc2ccc(OCCCCCN3CCN(Cc4ccccc4)CC3)cc2N1`, the Ratio IC50 came to 1.3 in series [2], 1.9 in series [3] and 2.7 in series [9]. Also, the IC50 in series [4] was determined as 29.6 µM; in series [5], 12.7 µM; in series [6] it was 15.7 µM; in series [7] it was 6.5 µM; in [8], 10 µM; in series [10], 2.4 µM.
`O=C1CCc2ccc(OCCCCCN3CCN(c4ccccn4)CC3)cc2N1`: the Ratio IC50 in [2] worked out at 0.4; in [3], 1.6; in [9], 1.6. The half-maximal inhibitory concentration (IC50) in series [4] worked out at 44.6 µM; in series [5], 6.2 µM; in series [6], 28.4 µM; in series [7], 20.3 µM; in [8], 15.6 µM; in series [10] it was 13 µM.
`C#CCN(CCCCCOc1ccc2c(c1)NC(=O)CC2)Cc1ccccc1`: the Ratio IC50 came to 0.4 in series [2], 2.1 in series [3] and 0.9 in [9]. Also, the IC50 in series [4] stood at 29.6 µM; in series [5] it was 7 µM; in series [6] it was 14.3 µM; in series [7], 8.3 µM; in series [8], 19.4 µM; in series [10], 8.9 µM.

The record behind these values is ChEMBL document CHEMBL4033676, “Design, synthesis and biological evaluation of 3,4-dihydro-2(1H)-quinoline-O-alkylamine derivatives as new multipotent cholinesterase/monoamine oxidase inhibitors for the treatment of Alzheimer's disease” (Bioorg Med Chem, 2017).
